From ChEMBL document CHEMBL4393701, “Appendix A. dithioloquinolinethiones as new potential multitargeted antibacterial and antifungal agents: Synthesis, biological evaluation and molecular docking studies” (2019)
Converted amounts (≈) assume the structure as drawn.

Assays:
Bacillus cereus [1] = test: Antibacterial activity against Bacillus cereus clinical isolate after 24 hrs by iodonitrotetrazolium chloride dye based microdilution assay; assay type: functional
In short: (§1)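 Fresh overnight cultures adjusted spectrophotometrically to 1×10^5 CFU/mL, giving 1.0×10^4 CFU per well in tryptic soy broth. Compounds were dissolved in 5% DMSO and tested at 0.001-1.0 mg/ml by serial dilution; 5% DMSO was the negative control. After 24 h at 37 °C, 0.2 mg/mL INT solution was added for 30 min at 37 °C and OD read at 655 nm. MIC is the lowest concentration giving significant growth inhibition versus the positive control. Duplicates, repeated three times.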

Bacillus cereus [2] = test: Bactericidal activity against Bacillus cereus clinical isolate incubated for 24 hrs followed by re-plating on tryptic soy broth; assay type: functional
In short: (§2)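 Bacteria were grown in tryptic soy broth, 1.0×10^4 CFU per well, with compounds in 5% DMSO at 0.001-1.0 mg/ml for 24 h at 37 °C. Then 10 µL was subcultured into fresh TSB. MBC is the lowest concentration showing no growth after subculture, taken as 99.5% kill of the original inoculum. Duplicates, repeated three times.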

Micrococcus flavus [3] = test: Antibacterial activity against Micrococcus flavus ATCC 10240 after 24 hrs by iodonitrotetrazolium chloride dye based microdilution method; assay type: functional; conditions: ATCC 10240, 24 h; in short: as §1
Micrococcus flavus [4] = test: Bactericidal activity against Micrococcus flavus ATCC 10240 incubated for 24 hrs followed by re-plating on tryptic soy broth; assay type: functional; conditions: ATCC 10240, 24 h; in short: as §2
Staphylococcus aureus [5] = test: Antibacterial activity against Staphylococcus aureus ATCC 6538 after 24 hrs by iodonitrotetrazolium chloride dye based microdilution method; assay type: functional; conditions: ATCC 6538, 24 h; in short: as §1
Staphylococcus aureus [6] = test: Bactericidal activity against Staphylococcus aureus ATCC 6538 incubated for 24 hrs followed by re-plating on tryptic soy broth; assay type: functional; conditions: ATCC 6538, 24 h; in short: as §2
Listeria monocytogenes [7] = test: Antibacterial activity against Listeria monocytogenes NCTC 7973 after 24 hrs by iodonitrotetrazolium chloride dye based microdilution method; assay type: functional; conditions: NCTC 7973, 24 h; in short: as §1
Listeria monocytogenes [8] = test: Bactericidal activity against Listeria monocytogenes NCTC 7973 incubated for 24 hrs followed by re-plating on tryptic soy broth; assay type: functional; conditions: NCTC 7973, 24 h; in short: as §2
Enterobacter cloacae [9] = test: Antibacterial activity against Enterobacter cloacae clinical isolate after 24 hrs by iodonitrotetrazolium chloride dye based microdilution method; assay type: functional; in short: as §1
Enterobacter cloacae [10] = test: Bactericidal activity against Enterobacter cloacae incubated for 24 hrs followed by re-plating on tryptic soy broth; assay type: functional; in short: as §2
Pseudomonas aeruginosa [11] = test: Antibacterial activity against Pseudomonas aeruginosa ATCC 27853 after 24 hrs by iodonitrotetrazolium chloride dye based microdilution method; assay type: functional; conditions: ATCC 27853, 24 h; in short: as §1
Pseudomonas aeruginosa [12] = test: Bactericidal activity against Pseudomonas aeruginosa ATCC 27853 incubated for 24 hrs followed by re-plating on tryptic soy broth; assay type: functional; conditions: ATCC 27853, 24 h; in short: as §2
Salmonella typhimurium [13] = test: Antibacterial activity against Salmonella typhimurium ATCC 13311 after 24 hrs by iodonitrotetrazolium chloride dye based microdilution method; assay type: functional, Salmonella enterica subsp. enterica serovar Typhimurium; conditions: Salmonella enterica, ATCC 13311, 24 h; in short: as §1
Salmonella typhimurium [14] = test: Bactericidal activity against Salmonella typhimurium ATCC 13311 incubated for 24 hrs followed by re-plating on tryptic soy broth; assay type: functional, Salmonella enterica subsp. enterica serovar Typhimurium; conditions: Salmonella enterica, ATCC 13311, 24 h; in short: as §2
Escherichia coli [15] = test: Antibacterial activity against Escherichia coli ATCC 35210 after 24 hrs by iodonitrotetrazolium chloride dye based microdilution method; assay type: functional; conditions: ATCC 35210, 24 h; in short: as §1
Escherichia coli [16] = test: Bactericidal activity against Escherichia coli ATCC 35210 incubated for 24 hrs followed by re-plating on tryptic soy broth; assay type: functional; conditions: ATCC 35210, 24 h; in short: as §2
Aspergillus fumigatus [17] = test: Antifungal activity against Aspergillus fumigatus ATCC 1022 after 72 hrs by microdilution technique; assay type: functional; conditions: ATCC 1022, 72 h
In short: (§3)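 Spores were washed off malt agar with 0.85% saline containing 0.1% Tween 80 and adjusted to about 1.0×10^5 per well. Compounds in 5% DMSO were serially diluted (0.001-1.0 mg/ml) in malt broth with inoculum. Plates were shaken at 160 rpm for 72 h at 28 °C. MIC is the lowest concentration without visible growth under a binocular microscope. Three independent experiments in duplicate.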

Aspergillus fumigatus [18] = test: Fungicidal activity against Aspergillus fumigatus ATCC 1022 incubated for 72 hrs followed by sub-culturing on broth malt medium and measured after 72 hrs; assay type: functional; conditions: ATCC 1022, 72 h
In short: (§4)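 After 72 h exposure in malt broth, 2 µL from test wells was subcultured into wells holding 100 µL broth and incubated a further 72 h at 28 °C. MFC is the lowest concentration with no visible growth, taken as 99.5% kill of the original inoculum. Three independent experiments in duplicate.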

Aspergillus versicolor [19] = test: Antifungal activity against Aspergillus versicolor ATCC 11730 after 72 hrs by microdilution method; assay type: functional; conditions: ATCC 11730, 72 h; in short: as §3
Aspergillus versicolor [20] = test: Fungicidal activity against Aspergillus versicolor ATCC 11730 incubated for 72 hrs followed by sub-culturing on broth malt medium and measured after 72 hrs; assay type: functional; conditions: ATCC 11730, 72 h; in short: as §4
Aspergillus ochraceus [21] = test: Antifungal activity against Aspergillus ochraceus ATCC 12066 after 72 hrs by microdilution technique; assay type: functional; conditions: ATCC 12066, 72 h; in short: as §3
Aspergillus ochraceus [22] = test: Fungicidal activity against Aspergillus ochraceus ATCC 12066 incubated for 72 hrs followed by sub-culturing on broth malt medium and measured after 72 hrs; assay type: functional; conditions: ATCC 12066, 72 h; in short: as §4
Aspergillus niger [23] = test: Antifungal activity against Aspergillus niger ATCC 6275 after 72 hrs by microdilution technique; assay type: functional; conditions: ATCC 6275, 72 h; in short: as §3
Aspergillus niger [24] = test: Fungicidal activity against Aspergillus niger ATCC 6275 incubated for 72 hrs followed by sub-culturing on broth malt medium and measured after 72 hrs; assay type: functional; conditions: ATCC 6275, 72 h; in short: as §4
Trichoderma viride [25] = test: Antifungal activity against Trichoderma viride IAM 5061 after 72 hrs by microdilution technique; assay type: functional; conditions: IAM 5061, 72 h; in short: as §3
Trichoderma viride [26] = test: Fungicidal activity against Trichoderma viride IAM 5061 incubated for 72 hrs followed by sub-culturing on broth malt medium and measured after 72 hrs; assay type: functional; conditions: IAM 5061, 72 h; in short: as §4
Penicillium ochrochloron [27] = test: Antifungal activity against Penicillium ochrochloron ATCC 9112 after 72 hrs by microdilution technique; assay type: functional; conditions: ATCC 9112, 72 h; in short: as §3
Penicillium ochrochloron [28] = test: Fungicidal activity against Penicillium ochrochloron ATCC 9112 incubated for 72 hrs followed by sub-culturing on broth malt medium and measured after 72 hrs; assay type: functional; conditions: ATCC 9112, 72 h; in short: as §4
[29] = Antifungal activity against Penicillium funiculosum ATCC 36839 after 72 hrs by microdilution technique; assay type: functional; conditions: Talaromyces pinophilus, ATCC 36839, 72 h; in short: as §3
[30] = Fungicidal activity against Penicillium funiculosum ATCC 36839 incubated for 72 hrs followed by sub-culturing on broth malt medium and measured after 72 hrs; assay type: functional; conditions: Talaromyces pinophilus, ATCC 36839, 72 h; in short: as §4
Penicillium cyclopium [31] = test: Antifungal activity against Penicillium verrucosum var. cyclopium food isolate after 72 hrs by microdilution technique; assay type: functional; in short: as §3
Penicillium cyclopium [32] = test: Fungicidal activity against Penicillium verrucosum var. cyclopium food isolate incubated for 72 hrs followed by sub-culturing on broth malt medium and measured after 72 hrs; assay type: functional; in short: as §4

Q: For `CCOc1ccc2c(c1)-c1c(ssc1=S)C(C)(C)N2C(=O)c1ccc(Cl)c([N+](=O)[O-])c1`, which MIC (Bacillus cereus [1]) is on record?
A: 30.4 µM (≈ 15 µg/mL)

Q: And the MBC (Bacillus cereus [2])?
A: 60.9 µM (≈ 30 µg/mL)

Q: And the MIC (Micrococcus flavus [3])?
A: 30.4 µM (≈ 15 µg/mL)

Q: What about the MBC (Micrococcus flavus [4]) of the same molecule?
A: 60.9 µM (≈ 30 µg/mL)

Q: And the MIC (Staphylococcus aureus [5])?
A: 30.4 µM (≈ 15 µg/mL)

Q: And the MBC (Staphylococcus aureus [6])?
A: 60.9 µM (≈ 30 µg/mL)

Q: And the MIC (Listeria monocytogenes [7])?
A: 30.4 µM (≈ 15 µg/mL)

Q: What about the MBC (Listeria monocytogenes [8]) of the same molecule?
A: 60.9 µM (≈ 30 µg/mL)

Q: What about the MIC (Enterobacter cloacae [9]) of the same molecule?
A: 30.4 µM (≈ 15 µg/mL)

Q: And the MBC (Enterobacter cloacae [10])?
A: 60.9 µM (≈ 30 µg/mL)

Q: And the MIC (Pseudomonas aeruginosa [11])?
A: 30.4 µM (≈ 15 µg/mL)

Q: What about the MBC (Pseudomonas aeruginosa [12]) of the same molecule?
A: 60.9 µM (≈ 30 µg/mL)

Q: What about the MIC (Salmonella typhimurium [13]) of the same molecule?
A: 30.4 µM (≈ 15 µg/mL)

Q: What about the MBC (Salmonella typhimurium [14]) of the same molecule?
A: 60.9 µM (≈ 30 µg/mL)

Q: What about the MIC (Escherichia coli [15]) of the same molecule?
A: 30.4 µM (≈ 15 µg/mL)

Q: What about the MBC (Escherichia coli [16]) of the same molecule?
A: 60.9 µM (≈ 30 µg/mL)

Q: What about the MIC (Aspergillus fumigatus [17]) of the same molecule?
A: 4.46 ×10⁻² mM

Q: And the MFC (Aspergillus fumigatus [18])?
A: 12.2 ×10⁻² mM

Q: What about the MIC (Aspergillus versicolor [19]) of the same molecule?
A: 12.2 ×10⁻² mM

Q: What about the MFC (Aspergillus versicolor [20]) of the same molecule?
A: 24.3 ×10⁻² mM

Q: And the MIC (Aspergillus ochraceus [21])?
A: 1.62 ×10⁻² mM

Q: And the MFC (Aspergillus ochraceus [22])?
A: 3.04 ×10⁻² mM

Q: And the MIC (Aspergillus niger [23])?
A: 2.23 ×10⁻² mM

Q: What about the MFC (Aspergillus niger [24]) of the same molecule?
A: 6.09 ×10⁻² mM

Q: And the MIC (Trichoderma viride [25])?
A: 1.22 ×10⁻² mM

Q: And the MFC (Trichoderma viride [26])?
A: 1.62 ×10⁻² mM

Q: And the MIC (Penicillium ochrochloron [27])?
A: 1.22 ×10⁻² mM

Q: What about the MFC (Penicillium ochrochloron [28]) of the same molecule?
A: 1.62 ×10⁻² mM

Q: What about the MIC [29] of the same molecule?
A: 3.04 ×10⁻² mM

Q: And the MFC [30]?
A: 6.09 ×10⁻² mM

Q: And the MIC (Penicillium cyclopium [31])?
A: 24.3 ×10⁻² mM

Q: And the MFC (Penicillium cyclopium [32])?
A: 48.7 ×10⁻² mM
